This excerpt belongs to a sample that is enriched for hits.
CHOP UPR activ: activators of apoptotic arm of unfolded protein response (CHOP). CHO-CHOP luciferase reporter, UPR activation, luminescence; percent of tunicamycin response over DMSO baseline. activation, % at 10 µM. 330,000 tested, 0.34% active;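 active = at 10 µM dose, activation of 40% or more, normalized to positive control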
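Test system: CHO CHOP reporter cells. Input: 500 CHO-CHOP cells per well. Medium: F12 with 10% FBS. Technique: luciferase luminescence. Measure: percent activation relative to tunicamycin control. Dosing: 10 µM compound, 0.5% DMSO. Timing: 16-18 h cell attachment, then 6 h compound exposure, 37 °C.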
UPR XBP1 act: activators of adaptive arm of unfolded protein response (XBP1). 330,000 tested, 0.33% active. activation, % at 20 µM. CHO-XBP1 luciferase reporter, IRE1-XBP1 UPR activation, luminescence; percent of tunicamycin response, DMSO as zero;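 active = versus positive control, 20 µM dose yields 30% or more activation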
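incubation = overnight seeding at 37 °C, 6 h compound treatment at 37 °C | assay system = CHO-XBP1 cells stably carrying IRE1-XBP1-driven luciferase reporter | input = 1000 cells per well | detection = luciferase luminescence | dosing = single point, 20 µM final compound, 1% DMSO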
Bfl-1 A1 inh: inhibitors of the anti-apoptotic protein A1, read as caspase activation. MEF A1-2A-BIM cells, Caspase-Glo 3/7 luminescence, 3 h; percent of clofoctol response, vehicle zero. caspase activation, % (concentration not given with the values). 330,000 tested, 0.066% active;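 active = over half of replicate activation scores above 10%, or exactly half above 10 with the replicate mean above 10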
CHOP inh: inhibitors of CHOP induction in ER stress response | CHO-K1 CHOP-promoter luciferase, tunicamycin-induced, 15-18 h | inhibition, % at 10 µM | 220,000 tested, 3.8% active | AID 2732;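 active = compounds that reduced the stress-induced luciferase reporter signal by more than about 70% of percent inhibition, limit read from the data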
Numbers stand for hits; . = inactive; / = no result given.

SMILES	CHOP UPR activ	UPR XBP1 act	Bfl-1 A1 inh	CHOP inh
COc1ccc(-c2csc(N(Cc3ccccc3)C(=O)COc3ccc(Cl)cc3)n2)cc1	.	.	.	91
CCC(C(=O)OCC(=O)Nc1cc(Cl)cc(Cl)c1)c1ccccc1 (stereo not drawn)	.	.	.	92
Cc1ncc(N=Nc2ccccc2Cl)c(-c2ccccc2)n1	.	.	.	.
CC(=O)N/N=C/c1c(C)[nH]n(-c2ccccc2)c1=O	.	.	.	.
Cc1ccc(NC2=C/C(=N/S(=O)(=O)c3cccs3)c3ccccc3C2=O)cc1	.	.	.	98
COc1ccc(N=Nc2cnc(C)nc2-c2ccccc2)cc1	.	.	.	73
CCc1nc2sc(C(C)=O)c(N)c2c2c1CCCC2	.	.	.	.
O=C(Cc1ccccc1)NC1CCN(C(=O)NCc2ccccc2)CC1	.	.	.	.
CCc1ccccc1OCC(=O)Nc1ccc(F)c(S(=O)(=O)N2CCOCC2)c1	.	.	/	/
O=C(c1ccccc1)N1CCN(CC(O)COCC2CC=CCC2)CC1 (stereo not drawn)	.	.	.	.
O=C(Nc1ccccc1)Nc1snnc1C(=O)Nc1cccc(O)c1	.	.	/	78
CCOc1ccc(-c2ccc(/C=C3/C(=N)N4C=CSC4=NC3=O)o2)c([N+](=O)[O-])c1	/	/	.	86
CCCCCn1c(Sc2nc3ccccc3s2)nc2c1c(=O)[nH]c(=O)n2C	.	.	.	75.7
Cc1nc2ccccc2c(=O)n1NC(=O)c1cncc(Br)c1	.	.	.	.
COc1cc(C2NCC(c3ccc(Cl)cc3Cl)c3c2[nH]c2ccccc32)cc(OC)c1OC (stereo not drawn)	.	.	.	76.6
O=C(Nc1nc(-c2ccc(S(=O)(=O)N3CCOCC3)cc2)cs1)c1ccccc1	.	.	.	.
Cc1ccc(CNC(=O)CSc2nc(N3CCCCC3)nc(N3CCCCC3)n2)cc1	.	.	.	71
CCOc1ccc(OCC)c(NC(=O)C2CCCN(S(=O)(=O)c3ccc(C)cc3)C2)c1 (stereo not drawn)	.	.	.	/
CC(=O)Nc1cccc(C(=O)/C=C/c2ccc(/C=C/C(=O)c3cccc(NC(C)=O)c3)cc2)c1	83.0	.	.	.
COc1ccc(NC(=O)c2cc(S(=O)(=O)NCC3COc4ccccc4O3)ccc2F)cc1 (stereo not drawn)	.	.	.	.
CCOC(=O)C1CCN(C(=O)COC(=O)c2ccccc2OCC)CC1	.	.	.	/
CCOC(=O)c1c(C)[nH]c(C(=O)C(C)OC(=O)c2cccc(OCc3c(C)noc3C)c2)c1C (stereo not drawn)	.	.	.	80.2
Cc1cc(Cl)c(S(=O)(=O)N2CCSCC2)cc1OCC(=O)NC1CCCCC1	.	.	.	.
CC(C)(C)c1ccc(C2C(C#N)=C(N)Oc3n[nH]c(-c4cccnc4)c32)cc1 (stereo not drawn)	.	.	.	76.1
COC(=O)C1CCN(c2cc(=O)n(Cc3ccc(F)cc3)c(=O)[nH]2)CC1	.	.	.	.
SMILES	CHOP UPR activ	UPR XBP1 act	Bfl-1 A1 inh	CHOP inh
CC(NC(=O)COC(=O)c1cn(-c2ccccc2)nc1-c1cccs1)c1ccccc1 (stereo not drawn)	.	.	.	90.4
NC1=NC(=O)/C(=C/c2cccs2)S1	.	.	.	.
O=C(NCc1ccco1)c1ccc(Cl)c(S(=O)(=O)N2CCCC2)c1	.	.	.	/
CCN1CCN(C(=O)C(NS(=O)(=O)c2ccc3nc(C)sc3c2)C(C)C)CC1 (stereo not drawn)	.	.	.	.
Cc1ccc2cc(C)c3nnc(SCC(=O)Nc4nc5c(s4)CCCC5)n3c2c1	/	/	/	83
Cc1cc(C(=O)NC(=S)Nc2cccc(NC(=O)C(C)C)c2)ccc1[N+](=O)[O-]	.	.	.	81
COC(=O)[C@]1(C)CCC[C@@]2(C)C3CC[C@@]4(C)C[C@]3(CC[C@H]12)C[C@H]4O (stereo partly drawn)	.	.	.	/
CCOC(=O)c1c(NC(=O)Cn2cnc([N+](=O)[O-])n2)sc2c1CCC(C)C2 (stereo not drawn)	.	.	.	.
CCCCOC(=O)c1nc(Cl)c(Cl)c(N)c1Cl	.	.	.	.
O=C(Nc1cc2c(oc1=O)CCCC2=O)c1ccccc1	.	.	.	76
COc1ccc(NC(=S)N(CCc2c(C)[nH]c3ccc(C)cc23)Cc2cccs2)cc1	.	.	.	.

Bioassay records deposited in PubChem BioAssay by several laboratories.
